Laboratory results: ChEMBL document CHEMBL1255454, “Systematic approach to optimizing specifically targeted antimicrobial peptides against Streptococcus mutans” (2010)
≈ marks a conversion by molar mass, not a printed value. Calls of active or inactive are those of the source. The calls are words filed in the database; no cut-off is given here. Square brackets hold non-standard residues; d marks the D form. Peptide text beside a SMILES is read from it. Aoc = NCCCCCCCC(=O)O

Experiments:
Streptococcus mutans [1] = experiment: Antimicrobial activity against Streptococcus mutans UA159 after 16 to 20 hrs by broth microdilution assay; assay type: functional
Procedure, shortened: (§1)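 Broth microdilution. Twofold peptide dilutions were made in 50% BHI–50% sterile water for oral streptococci and in 1× Mueller-Hinton broth for the other bacteria. First round 500 to 0.97 µg/ml; a second round of 64 to 0.5 µg/ml was run in some cases, reporting its mode. Inoculum ~1 × 10^5 CFU/ml, 37°C for 16–20 h. Read A600; MIC taken as complete inhibition or ≥90% turbidity reduction versus peptide-free control.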

Streptococcus sanguinis = experiment: Antimicrobial activity against Streptococcus sanguinis NY101 after 16 to 20 hrs by broth microdilution assay; assay type: functional; procedure, shortened: as §1
Streptococcus mitis = experiment: Antimicrobial activity against Streptococcus mitis ATCC 903 after 16 to 20 hrs by broth microdilution assay; assay type: functional; procedure, shortened: as §1
[2] = Antimicrobial activity against Streptococcus gordonii Challis DL1 after 16 to 20 hrs by broth microdilution assay; assay type: functional, Streptococcus gordonii str. Challis; procedure, shortened: as §1
Staphylococcus aureus = experiment: Antimicrobial activity against methicillin-resistant Staphylococcus aureus after 16 to 20 hrs by broth microdilution assay; assay type: functional
Procedure, shortened: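 MRSA grown aerobically in BHI at 37°C. Broth microdilution: 2-fold peptide dilutions in 1× Mueller-Hinton broth, first round 500 to 0.97 µg/ml; if activity below 62.5 µg/ml, sometimes a second round at 64 to 0.5 µg/ml, reporting the mode. Inoculum ~1 × 10^5 CFU/ml, 37°C for 16-20 h. A600 read. MIC = lowest concentration giving complete inhibition or ≥90% turbidity reduction versus peptide-free control.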

Pseudomonas aeruginosa = experiment: Antimicrobial activity against Pseudomonas aeruginosa PAK after 16 to 20 hrs by broth microdilution assay; assay type: functional; procedure, shortened: as §1
Streptococcus mutans [3] = experiment: Antimicrobial activity against Streptococcus mutans UA159 assessed as inhibition of bacterial biofilm formation at 25 uM after 3 mins by fluorescence assay; assay type: functional
Procedure, shortened: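 S. mutans UA159 overnight culture was diluted 1:5,000 in TH with 1% sucrose and grown as biofilm for 24 h. Biofilms were exposed 3 min at room temperature to 25 µM fluorescein-labelled peptide in HEPES/NaHCO3/NaCl/MgCl2 buffer with 0.1% CTAB, pH 7.4, then washed twice. Green fluorescence images were taken and biofilm-associated green pixels quantified as binding intensity units.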

Enterococcus faecalis = experiment: Antimicrobial activity against Enterococcus faecalis after 16 to 20 hrs by broth microdilution assay; assay type: functional; procedure, shortened: as §1
Escherichia coli = experiment: Antimicrobial activity against Escherichia coli W3110 after 16 to 20 hrs by broth microdilution assay; assay type: functional; procedure, shortened: as §1

Row | Molecule | MIC (Streptococcus mutans [1]) [µg/mL] | MIC (Streptococcus sanguinis) [µg/mL] | MIC (Streptococcus mitis) [µg/mL] | MIC [2] [µg/mL] | MIC (Staphylococcus aureus) [µg/mL] | MIC (Pseudomonas aeruginosa) [µg/mL] | inhibition (Streptococcus mutans [3]) | MIC (Enterococcus faecalis) [µg/mL] | MIC (Escherichia coli) [µg/mL]
1 | CC[C@H](C)[C@H](NC(=O)[C@H](Cc1ccccc1)NC(=O)[C@H](Cc1cnc[nH]1)NC(=O)[C@H](CCCCN)NC(=O)[C@@H](NC(=O)[C@@H](N)Cc1ccccc1)[C@@H](C)CC)C(=O)N[C@@H](Cc1cnc[nH]1)C(=O)N[C@@H](CCCNC(=N)N)C(=O)N[C@@H](Cc1ccccc1)C(=O)NCCCCCCCC(=O)N[C@@H](CC(C)C)C(=O)N[C@@H](CCC(N)=O)C(=O)N[C@@H](CC(C)C)C(=O)N[C@@H](CC(C)C)C(=O)N[C@@H](CCCCN)C(=O)N[C@@H](CCC(N)=O)C(=O)N[C@@H](CC(C)C)C(=O)N[C@@H](CC(C)C)C(=O)N[C@@H](CCCCN)C(=O)N[C@@H](CC(C)C)C(=O)N[C@@H](CC(C)C)C(=O)N[C@@H](CCCCN)C(=O)N[C@@H](CCC(N)=O)C(=O)N[C@@H](Cc1ccccc1)C(N)=O (H-FIKHFIHRF[Aoc]LQLLKQLLKLLKQF-NH2) | 16 (≈ 5.17 µM) | 32 (≈ 10.3 µM) | 62.5 (≈ 20.2 µM) | 32 (≈ 10.3 µM) | 62.5 (≈ 20.2 µM) | 62.5 (≈ 20.2 µM) |  |  | 
2 | CC[C@H](C)[C@H](NC(=O)[C@H](Cc1ccccc1)NC(=O)[C@H](Cc1cnc[nH]1)NC(=O)[C@H](CCCCN)NC(=O)[C@@H](NC(=O)[C@@H](N)Cc1ccccc1)[C@@H](C)CC)C(=O)N[C@@H](Cc1cnc[nH]1)C(=O)N[C@@H](CCCNC(=N)N)C(=O)N[C@@H](Cc1ccccc1)C(=O)NCCCCCCCC(=O)N[C@@H](CCCNC(=N)N)C(=O)N[C@@H](Cc1c[nH]c2ccccc12)C(=O)N[C@@H](CCCNC(=N)N)C(=O)N[C@@H](CCCNC(=N)N)C(=O)N[C@@H](CC(C)C)C(=O)N[C@@H](CC(C)C)C(=O)N[C@@H](CCCCN)C(=O)N[C@@H](CCCCN)C(=O)N[C@@H](CC(C)C)C(=O)N[C@@H](Cc1cnc[nH]1)C(=O)N[C@@H](Cc1cnc[nH]1)C(=O)N[C@@H](CC(C)C)C(=O)N[C@@H](CC(C)C)C(=O)N[C@@H](Cc1cnc[nH]1)C(N)=O (H-FIKHFIHRF[Aoc]RWRRLLKKLHHLLH-NH2) | 16 (≈ 4.89 µM) | 32 (≈ 9.78 µM) | 32 (≈ 9.78 µM) | 32 (≈ 9.78 µM) | 62.5 (≈ 19.1 µM) | 62.5 (≈ 19.1 µM) | Active |  | 
3 | CC[C@H](C)[C@H](NC(=O)[C@H](Cc1ccccc1)NC(=O)CCCCCCCNC(=O)[C@H](Cc1ccccc1)NC(=O)[C@H](CCC(N)=O)NC(=O)[C@H](CCCCN)NC(=O)[C@H](CC(C)C)NC(=O)[C@H](CC(C)C)NC(=O)[C@H](CCCCN)NC(=O)[C@H](CC(C)C)NC(=O)[C@H](CC(C)C)NC(=O)[C@H](CCC(N)=O)NC(=O)[C@H](CCCCN)NC(=O)[C@H](CC(C)C)NC(=O)[C@H](CC(C)C)NC(=O)[C@H](CCC(N)=O)NC(=O)[C@@H](N)CC(C)C)C(=O)N[C@@H](CCCCN)C(=O)N[C@@H](Cc1cnc[nH]1)C(=O)N[C@@H](Cc1ccccc1)C(=O)N[C@H](C(=O)N[C@@H](Cc1cnc[nH]1)C(=O)N[C@@H](CCCNC(=N)N)C(=O)N[C@@H](Cc1ccccc1)C(N)=O)[C@@H](C)CC (H-LQLLKQLLKLLKQF[Aoc]FIKHFIHRF-NH2) | 8 (≈ 2.59 µM) | 32 (≈ 10.3 µM) | 32 (≈ 10.3 µM) | 16 (≈ 5.17 µM) | 62.5 (≈ 20.2 µM) | 32 (≈ 10.3 µM) |  |  | 
4 | CC[C@H](C)[C@H](NC(=O)[C@H](Cc1ccccc1)NC(=O)CCCCCCCNC(=O)[C@H](Cc1cnc[nH]1)NC(=O)[C@H](CC(C)C)NC(=O)[C@H](CC(C)C)NC(=O)[C@H](Cc1cnc[nH]1)NC(=O)[C@H](Cc1cnc[nH]1)NC(=O)[C@H](CC(C)C)NC(=O)[C@H](CCCCN)NC(=O)[C@H](CCCCN)NC(=O)[C@H](CC(C)C)NC(=O)[C@H](CC(C)C)NC(=O)[C@H](CCCNC(=N)N)NC(=O)[C@H](CCCNC(=N)N)NC(=O)[C@H](Cc1c[nH]c2ccccc12)NC(=O)[C@@H](N)CCCNC(=N)N)C(=O)N[C@@H](CCCCN)C(=O)N[C@@H](Cc1cnc[nH]1)C(=O)N[C@@H](Cc1ccccc1)C(=O)N[C@H](C(=O)N[C@@H](Cc1cnc[nH]1)C(=O)N[C@@H](CCCNC(=N)N)C(=O)N[C@@H](Cc1ccccc1)C(N)=O)[C@@H](C)CC (H-RWRRLLKKLHHLLH[Aoc]FIKHFIHRF-NH2) | 8 (≈ 2.44 µM) | 16 (≈ 4.89 µM) | 32 (≈ 9.78 µM) | 16 (≈ 4.89 µM) | 62.5 (≈ 19.1 µM) | 32 (≈ 9.78 µM) |  |  | 
5 | CC[C@H](C)[C@H](NC(=O)[C@H](Cc1ccccc1)NC(=O)CCCCCCCNC(=O)[C@H](Cc1ccccc1)NC(=O)[C@H](Cc1c[nH]c2ccccc12)NC(=O)[C@H](CCCNC(=N)N)NC(=O)[C@H](Cc1c[nH]c2ccccc12)NC(=O)[C@H](CCCNC(=N)N)NC(=O)[C@H](Cc1c[nH]c2ccccc12)NC(=O)[C@@H](N)CCCNC(=N)N)C(=O)N[C@@H](CCCCN)C(=O)N[C@@H](Cc1cnc[nH]1)C(=O)N[C@@H](Cc1ccccc1)C(=O)N[C@H](C(=O)N[C@@H](Cc1cnc[nH]1)C(=O)N[C@@H](CCCNC(=N)N)C(=O)N[C@@H](Cc1ccccc1)C(N)=O)[C@@H](C)CC (H-RWRWRWF[Aoc]FIKHFIHRF-NH2) | 32 (≈ 12.5 µM) | 32 (≈ 12.5 µM) | 32 (≈ 12.5 µM) | 62.5 (≈ 24.4 µM) | 62.5 (≈ 24.4 µM) | 125 (≈ 48.8 µM) |  |  | 
6 | H-FHFHLHF-NH2 | 8 | 16 |  |  | 32 | 16 | Active | 16 | 8
7 | H-FIKHFIHRFGGGIKQLLHFFQRF-NH2 | 8 | 32 | 16 | 32 | 62.5 | 125 |  |  | 
8 | H-FIKHFIHRFSATLQLLKQLLKLLKQF-NH2 | 16 | 16 | 32 | 8 | 62.5 | 32 |  |  | 
9 | H-FIKHFIHRFSATRWRRLLKKLHHLLH-NH2 | 16 | 32 | 32 | 32 | 16 | 32 | Active |  | 
10 | H-FIKHFIHRFSGGLQLLKQLLKLLKQF-NH2 | 16 | 32 | 62.5 | 8 | 32 | 32 |  |  | 
11 | H-FIKHFIHRFSGGRWRRLLKKLHHLLH-NH2 | 16 | 16 | 62.5 | 32 | 32 | 32 |  |  | 
12 | H-FIKHFIHRFSGGRWRWRWF-NH2 | 8 | 32 | 32 | 32 | 32 | 62.5 |  |  | 
13 | H-FKKFWKWFRRFGGGFIKHFIHRF-NH2 | 8 | 32 | 62.5 | 125 | 32 | 125 |  |  | 
14 | H-IKQLLHFFQRF-NH2 | 24 | 62.5 | 62.5 | 32 | 62.5 | 62.5 |  |  | 
15 | H-IKQLLHFFQRFGGGFIKHFIHRF-NH2 | 8 | 32 | 16 | 32 | 62.5 | 125 |  |  | 
16 | H-LQLLKQLLKLLKQF-NH2 | 8 | 8 | 16 | 8 | 16 | 8 |  |  | 
17 | H-LQLLKQLLKLLKQFSATFIKHFIHRF-NH2 | 8 | 16 | 32 | 16 | 32 | 32 |  |  | 
18 | H-LQLLKQLLKLLKQFSGGFIKHFIHRF-NH2 | 8 | 16 | 32 | 16 | 32 | 32 |  |  | 
19 | H-RWRRLLKKLHHLLH-NH2 | 8 | 16 | 32 | 16 | 16 | 8 |  |  | 
20 | H-RWRRLLKKLHHLLHSATFIKHFIHRF-NH2 | 8 | 16 | 16 | 16 | 32 | 32 | Active |  | 
21 | H-RWRRLLKKLHHLLHSGGFIKHFIHRF-NH2 | 8 | 32 | 32 | 16 | 32 | 32 |  |  | 
22 | H-RWRWRWFGGGFIKHFIHRF-NH2 | 8 | 32 | 32 | 32 | 32 | 62.5 |  |  | 
23 | H-RWRWRWFSATFIKHFIHRF-NH2 | 8 | 32 | 16 | 62.5 | 62.5 | 62.5 |  |  | 
24 | H-RWRWRWFSGGFIKHFIHRF-NH2 | 8 | 32 | 32 | 32 | 32 | 62.5 |  |  | 
